Data published in ChEMBL document CHEMBL1157468, “Design, synthesis, and testing of non-nephrotoxic desazadesferrithiocin polyether analogues” (J Med Chem, 2008).

Experiments:
Plasma [1] = assay: Biodistribution in Sprague-Dawley rat plasma at 300 umol/kg, po after 1 hr; assay type: ADME, organism-based; details: in vivo
In short: (§1)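 Male Sprague–Dawley rats (250–350 g) got one 300 µmol/kg dose, po or sc. Vehicle was water or the monosodium salt (free acid plus 1 equiv NaOH). Three rats per time point were euthanized by CO2 at 1, 2 or 4 h. Plasma came from citrated cardiac blood; liver, kidney, heart and pancreas were removed. Drug levels were measured by HPLC with UV detection at 310 nm against linear calibration curves (detection limit 0.25 µM).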

Kidney [2] = assay: Biodistribution in Sprague-Dawley rat kidney assessed per gram tissue wet weight at 300 umol/kg, sc after 4 hrs; assay type: ADME, organism-based; details: in vivo
Rattus norvegicus [3] = assay: Iron-clearing efficiency in non-iron-overloaded Sprague-Dawley rat bile assessed as iron excretion at 300 umol/kg, po; assay type: functional
In short: (§2)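 Male Sprague–Dawley rats (400–450 g), not iron-loaded and bile duct-cannulated, got one dose of 50, 150 or 300 µmol/kg po, or 300 µmol/kg sc. Vehicle was water or the monosodium salt. Bile was collected every 3 h for 24 h and urine at 24 h. Iron was measured by atomic absorption. Efficiency was treated minus control iron excretion, divided by theoretical output (2:1 ligand:iron), as a percent; mean ± SEM.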

Liver [4] = assay: Biodistribution in Sprague-Dawley rat liver assessed per gram tissue wet weight at 300 umol/kg, po after 4 hrs; assay type: ADME, organism-based; details: in vivo; in short: as §1
Rattus norvegicus [5] = assay: Iron-clearing efficiency in non-iron-overloaded Sprague-Dawley rat at 50 umol/kg, po after 24 hrs relative to control; assay type: functional; in short: as §2
Rattus norvegicus [6] = assay: Iron-clearing efficiency in non-iron-overloaded Sprague-Dawley rat bile assessed as iron excretion at 50 umol/kg, po; assay type: functional; in short: as §2
Rattus norvegicus [7] = assay: Toxicity in iron-overloaded Sprague-Dawley rat assessed as survival at 75 umol/kg/day, po after 28 days by non-renal perfusion protocol; assay type: organism-based; details: in vivo, 672 h
In short: (§3)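 Male Sprague–Dawley rats were iron-loaded with ip iron dextran, 105 mg/kg/dose × 4 over two weeks, then given two weeks to equilibrate (about 350 mg Fe/kg). They received oral gavage once daily for 28 days in the afternoon, unfasted, six per group, with age-matched controls. Euthanasia was 24 h after the last dose. Survival was recorded, and kidney and bone marrow were sent for histopathology.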

Rattus norvegicus [8] = assay: Iron-clearing efficiency in non-iron-overloaded Sprague-Dawley rat at 150 umol/kg, po after 24 hrs relative to control; assay type: functional; in short: as §2
Plasma [9] = assay: Biodistribution in Sprague-Dawley rat plasma at 300 umol/kg, sc after 4 hrs; assay type: ADME, organism-based; details: in vivo
Kidney [10] = assay: Biodistribution in Sprague-Dawley rat kidney assessed per gram tissue wet weight at 300 umol/kg, po after 1 hr; assay type: ADME, organism-based; details: in vivo; in short: as §1
Rattus norvegicus [11] = assay: Toxicity in non-iron-overloaded Sprague-Dawley rat assessed as survival at 150 umol/kg/day, po after 28 days by non-renal perfusion protocol; assay type: organism-based; details: in vivo, 672 h
In short: (§4)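 Male Sprague–Dawley rats with normal iron stores, unfasted, received oral gavage once daily in the afternoon for 28 days, six per group, with age-matched untreated controls. Euthanasia was 24 h after the last dose. Survival was recorded over the dosing period, and kidney and bone marrow were examined histopathologically.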

Pancreas [12] = assay: Biodistribution in Sprague-Dawley rat pancreas assessed per gram tissue wet weight at 300 umol/kg, sc after 4 hrs; assay type: ADME, organism-based; details: in vivo
Rattus norvegicus [13] = assay: Iron-clearing efficiency in non-iron-overloaded Sprague-Dawley rat at 300 umol/kg, sc after 24 hrs relative to control; assay type: functional; in short: as §2
Heart [14] = assay: Biodistribution in Sprague-Dawley rat heart assessed per gram tissue wet weight at 300 umol/kg, po after 2 hrs; assay type: ADME, organism-based; details: in vivo; in short: as §1
Plasma [15] = assay: Biodistribution in Sprague-Dawley rat plasma at 300 umol/kg, po after 2 hrs; assay type: ADME, organism-based; details: in vivo; in short: as §1
Rattus norvegicus [16] = assay: Toxicity in iron-overloaded Sprague-Dawley rat assessed as survival at 300 umol/kg/day, po after 28 days by non-renal perfusion protocol; assay type: organism-based; details: in vivo, 672 h; in short: as §3
Plasma [17] = assay: Biodistribution in Sprague-Dawley rat plasma at 300 umol/kg, sc after 1 hr; assay type: ADME, organism-based; details: in vivo
Kidney [18] = assay: Biodistribution in Sprague-Dawley rat kidney assessed per gram tissue wet weight at 300 umol/kg, po after 2 hrs; assay type: ADME, organism-based; details: in vivo; in short: as §1
Sapajus apella [19] = assay: Iron-clearing efficiency in iron-overloaded Cebus apella at 150 umol/kg, sc after 2 days relative to control; assay type: functional
In short: (§5)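 Monkeys (Cebus apella, 3.5–4 kg) were iron-loaded to about 500 mg Fe/kg with iv iron dextran and rested at least 60 days. They then got one 150 µmol/kg dose, po or sc. Feces and urine were collected every 24 h from 4 days before to 5 days after dosing, and iron was measured by flame atomic absorption. Efficiency was the 2-day post-drug iron minus the 4-day pre-drug baseline, divided by theoretical output (2:1 ligand:iron); mean ± SEM.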

Kidney [20] = assay: Biodistribution in Sprague-Dawley rat kidney assessed per gram tissue wet weight at 300 umol/kg, sc after 2 hrs; assay type: ADME, organism-based; details: in vivo
Rattus norvegicus [21] = assay: Iron-clearing efficiency in non-iron-overloaded Sprague-Dawley rat bile assessed as iron excretion at 150 umol/kg, po; assay type: functional; in short: as §2
Pancreas [22] = assay: Biodistribution in Sprague-Dawley rat pancreas assessed per gram tissue wet weight at 300 umol/kg, po after 4 hrs; assay type: ADME, organism-based; details: in vivo; in short: as §1
Rattus norvegicus [23] = assay: Nephrotoxicity in Sprague-Dawley rat assessed as heavy vacuolized renal tubules at […] for 7 days by renal perfusion studies; assay type: toxicity, organism-based; details: in vivo, 168 h, in the assay text read “237 umol/kg” for “273 umol/kg”
In short: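 Male Sprague–Dawley rats (200–250 g), fasted overnight, got 237 µmol/kg/dose po twice daily (474 µmol/kg/day) for 7 days and were fed about 3 h post-drug. Untreated age-matched rats were controls. One day post-drug, under pentobarbital, kidneys were perfusion-fixed with glutaraldehyde in Tyrode's buffer and embedded in TAAB. 500 nm sections were stained with toluidine blue and examined by light microscopy at 400×.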

Kidney [24] = assay: Biodistribution in Sprague-Dawley rat kidney assessed per gram tissue wet weight at 300 umol/kg, sc after 1 hr; assay type: ADME, organism-based; details: in vivo
Liver [25] = assay: Biodistribution in Sprague-Dawley rat liver assessed per gram tissue wet weight at 300 umol/kg, po after 1 hr; assay type: ADME, organism-based; details: in vivo; in short: as §1
Liver [26] = assay: Biodistribution in Sprague-Dawley rat liver assessed per gram tissue wet weight at 300 umol/kg, sc after 2 hrs; assay type: ADME, organism-based; details: in vivo
Heart [27] = assay: Biodistribution in Sprague-Dawley rat heart assessed per gram tissue wet weight at 300 umol/kg, sc after 2 hrs; assay type: ADME, organism-based; details: in vivo
Heart [28] = assay: Biodistribution in Sprague-Dawley rat heart assessed per gram tissue wet weight at 300 umol/kg, sc after 1 hr; assay type: ADME, organism-based; details: in vivo
Rattus norvegicus [29] = assay: Toxicity in iron-overloaded Sprague-Dawley rat assessed as survival at 150 umol/kg/day, po after 28 days by non-renal perfusion protocol; assay type: organism-based; details: in vivo, 672 h; in short: as §3
Rattus norvegicus [30] = assay: Toxicity in non-iron-overloaded Sprague-Dawley rat assessed as survival at 300 umol/kg/day, po after 28 days by non-renal perfusion protocol; assay type: organism-based; details: in vivo, 672 h; in short: as §4
Pancreas [31] = assay: Biodistribution in Sprague-Dawley rat pancreas assessed per gram tissue wet weight at 300 umol/kg, sc after 2 hrs; assay type: ADME, organism-based; details: in vivo
Pancreas [32] = assay: Biodistribution in Sprague-Dawley rat pancreas assessed per gram tissue wet weight at 300 umol/kg, po after 1 hr; assay type: ADME, organism-based; details: in vivo; in short: as §1
Kidney [33] = assay: Biodistribution in Sprague-Dawley rat kidney assessed per gram tissue wet weight at 300 umol/kg, po after 4 hrs; assay type: ADME, organism-based; details: in vivo; in short: as §1
Liver [34] = assay: Biodistribution in Sprague-Dawley rat liver assessed per gram tissue wet weight at 300 umol/kg, sc after 1 hr; assay type: ADME, organism-based; details: in vivo
Sapajus apella [35] = assay: Iron-clearing efficiency in iron-overloaded Cebus apella at 150 umol/kg, po after 2 days relative to control; assay type: functional; in short: as §5
Heart [36] = assay: Biodistribution in Sprague-Dawley rat heart assessed per gram tissue wet weight at 300 umol/kg, po after 1 hr; assay type: ADME, organism-based; details: in vivo; in short: as §1
Pancreas [37] = assay: Biodistribution in Sprague-Dawley rat pancreas assessed per gram tissue wet weight at 300 umol/kg, po after 2 hrs; assay type: ADME, organism-based; details: in vivo; in short: as §1
Rattus norvegicus [38] = assay: Toxicity in non-iron-overloaded Sprague-Dawley rat assessed as survival at 75 umol/kg/day, po after 28 days by non-renal perfusion protocol; assay type: organism-based; details: in vivo, 672 h; in short: as §4
Plasma [39] = assay: Biodistribution in Sprague-Dawley rat plasma at 300 umol/kg, sc after 2 hrs; assay type: ADME, organism-based; details: in vivo
Liver [40] = assay: Biodistribution in Sprague-Dawley rat liver assessed per gram tissue wet weight at 300 umol/kg, sc after 4 hrs; assay type: ADME, organism-based; details: in vivo
Liver [41] = assay: Biodistribution in Sprague-Dawley rat liver assessed per gram tissue wet weight at 300 umol/kg, po after 2 hrs; assay type: ADME, organism-based; details: in vivo; in short: as §1
Pancreas [42] = assay: Biodistribution in Sprague-Dawley rat pancreas assessed per gram tissue wet weight at 300 umol/kg, sc after 1 hr; assay type: ADME, organism-based; details: in vivo
Plasma [43] = assay: Biodistribution in Sprague-Dawley rat plasma at 300 umol/kg, po after 4 hrs; assay type: ADME, organism-based; details: in vivo; in short: as §1
Heart [44] = assay: Biodistribution in Sprague-Dawley rat heart assessed per gram tissue wet weight at 300 umol/kg, sc after 4 hrs; assay type: ADME, organism-based; details: in vivo

COCCOCCOCCOc1cccc(C2=N[C@@](C)(C(=O)O)CS2)c1O [DEFERITAZOLE]
Drug uptake (Plasma [1]): 26 nmol/g
Drug uptake (Kidney [2]): 90 nmol/g
Activity (Rattus norvegicus [3]): >95%
Drug uptake (Liver [4]): 87 nmol/g
Activity (Rattus norvegicus [5]): 20.7%
Activity (Rattus norvegicus [6]): >95%
Activity (Rattus norvegicus [7]): Non-toxic
Activity (Rattus norvegicus [8]): 18.7%
Drug uptake (Plasma [9]): 13 nmol/g
Drug uptake (Kidney [10]): 150 nmol/g
Activity (Rattus norvegicus [11]): Non-toxic
Drug uptake (Pancreas [12]): 12 nmol/g
Activity (Rattus norvegicus [13]): 13.4%
Drug uptake (Heart [14]): 4 nmol/g
Drug uptake (Plasma [15]): 9 nmol/g
Activity (Rattus norvegicus [16]): Non-toxic
Drug uptake (Plasma [17]): 46 nmol/g
Drug uptake (Kidney [18]): 48 nmol/g
Activity (Sapajus apella [19]): 21.5%
Drug uptake (Kidney [20]): 145 nmol/g
Activity (Rattus norvegicus [21]): >95%
Drug uptake (Pancreas [22]): 6 nmol/g
Activity (Rattus norvegicus [23]): Non-toxic
Drug uptake (Kidney [24]): 259 nmol/g
Drug uptake (Liver [25]): 234 nmol/g
Drug uptake (Liver [26]): 193 nmol/g
Drug uptake (Heart [27]): 8 nmol/g
Drug uptake (Heart [28]): 16 nmol/g
Activity (Rattus norvegicus [29]): Non-toxic
Activity (Rattus norvegicus [30]): Non-toxic
Drug uptake (Pancreas [31]): 30 nmol/g
Drug uptake (Pancreas [32]): 9 nmol/g
Drug uptake (Kidney [33]): 15 nmol/g
Drug uptake (Liver [34]): 318 nmol/g
Activity (Sapajus apella [35]): 23%
Drug uptake (Heart [36]): 9 nmol/g
Drug uptake (Pancreas [37]): 24 nmol/g
Activity (Rattus norvegicus [38]): Non-toxic
Drug uptake (Plasma [39]): 24 nmol/g
Drug uptake (Liver [40]): 168 nmol/g
Drug uptake (Liver [41]): 151 nmol/g
Drug uptake (Pancreas [42]): 22 nmol/g
Drug uptake (Plasma [43]): 2 nmol/g
Drug uptake (Heart [44]): 6 nmol/g
